SIRT5 block: inhibitors of human sirtuin-5 desuccinylase; actives 1.1% (n = 330,000); inhibition, % at 15 µM; Q9NXA8; Purified SirT5, succinyl-peptide AMC, trypsin-coupled fluorescence; AID 652115; in the data active = inhibition above about 15%
Target sequence (Q9NXA8 whole entry, looked up): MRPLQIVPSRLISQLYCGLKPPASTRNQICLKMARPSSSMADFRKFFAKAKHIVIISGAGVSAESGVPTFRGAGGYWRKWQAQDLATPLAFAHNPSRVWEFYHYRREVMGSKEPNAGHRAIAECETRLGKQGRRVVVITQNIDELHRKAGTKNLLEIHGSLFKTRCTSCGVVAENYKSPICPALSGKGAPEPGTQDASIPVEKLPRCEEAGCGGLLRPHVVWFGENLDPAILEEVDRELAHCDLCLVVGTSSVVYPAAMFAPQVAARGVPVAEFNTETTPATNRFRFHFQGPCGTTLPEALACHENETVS
miR122 inh: blocks miR-122 activity in Huh7 sensor cells | activation (reporter increase), % at 12.5 µM | actives 0.3% (n = 340,000) | AID 602342 | Huh7 miR-122 Renilla luciferase sensor, 48 h; neutral wells = 0, positive control = 100;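 active = mean replicate activation score at least 90 and every replicate individually at or above 90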;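 also: higher luciferase means less miR-122 activity so hits act as miR-122 inhibitors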
FGF22 binding: shifts melting point of recombinant human FGF22. Q9HCT0. recombinant FGF22 thermal shift, SYPRO orange fluorescence; percent of sucrose octasulfate shift, DMSO zero. activity (Tm shift, normalised), % at 9.99 µM. actives 1.5% (n = 340,000). AID 651658;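 active = mean Tm shift, scaled 0 neutral to 100 positive control, at about 1.3% or above, every replicate too, limit read from the data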
Target sequence (Q9HCT0 whole entry, looked up): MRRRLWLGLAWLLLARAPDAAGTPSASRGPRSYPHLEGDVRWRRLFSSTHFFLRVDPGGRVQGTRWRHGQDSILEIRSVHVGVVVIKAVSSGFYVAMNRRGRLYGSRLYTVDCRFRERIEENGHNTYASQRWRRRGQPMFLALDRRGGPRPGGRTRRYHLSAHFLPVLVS
S100A4 MyoIIA: S100A4-myosin IIA interaction inhibition; P26447; S100A4/TAMRA-MyoIIA peptide fluorescence polarization; inhibition, % at 10.7 µM; actives 0.14% (n = 360,000); AID 652163;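 active = mean inhibition of at least 70% across replicates, with every replicate also reaching that level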
Target sequence (P26447 whole entry, looked up): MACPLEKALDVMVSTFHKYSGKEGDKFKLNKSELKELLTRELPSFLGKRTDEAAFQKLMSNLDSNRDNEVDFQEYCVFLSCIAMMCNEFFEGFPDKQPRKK
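Material: S100A4 monomer protein / Buffer or medium: 50 mM HEPES pH 7.2, 10 mM CaCl2, 100 mM KCl / Times: 5 min incubation before reading / Benchmarks: neutral control DMSO, positive control TFP / Reagent: labelled myosin peptide probe, 5 nM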
E-sel inducer: E-selectin induction on HUVECs; activation, % at 7.58 µM; actives 0.37% (n = 260,000); HUVEC E-selectin immunofluorescence imaging; normalized: neutral wells 0, TNF-alpha wells 100; AID 686992;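 active = mean E-selectin-positive cell signal at least 10% of the positive control, reached in at least 60% of replicates, without over 20% cell loss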
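Test system – human umbilical vein endothelial cells (HUVEC), E-selectin induction · Input – 3,000 HUVEC seeded per well · Buffer or medium – EGM-2, gelatin · Compound dosing – single-point compound dose · Detection – immunofluorescence imaging · Measure – percent E-selectin-positive cells · Controls – TNF-alpha high, DMSO low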
Numbers without * were called inactive; . = not tested or not shown; ! = repeats disagree; [ ] = dose if it differs, or a comment. Shown are actives, neighbours in structure and some others; about 2.5% of the full set was active somewhere.

SMILES | SIRT5 block | miR122 inh | FGF22 binding | S100A4 MyoIIA | E-sel inducer
CCN(C(=O)CSc1nnc(-c2ccc(F)cc2)n1C)C1CCS(=O)(=O)C1 (centres undefined) | . | -2 | 43* | 11 | 0
Cc1ccccc1OCC(O)Cn1c(Br)nc2c1c(=O)n(C)c(=O)n2C (centres undefined) | -2 | 7 | 0 | 1 | 51*
CC(C)NC(=O)Nc1cccc2c1O[C@H](CN(C)Cc1ccc(-c3ccccc3)cc1)[C@@H](C)CN([C@H](C)CO)C2=O | 3 | 9[16.7 µM] | 0 | -14 | 0
CCOc1ccccc1N1C(=O)CC(Sc2n[nH]c(-c3ccccc3)n2)C1=O (centres undefined) | 1 | . | 44* | -1 | .
COc1ccc(C2=Nn3c(nnc3-c3ccccc3C(F)(F)F)SC2)cc1OC1CCOC1 (centres undefined) | . | . | 0 | 3 | 0
CCCC1=[N+](CC(C)=O)CCn2c(C)ccc21 | 0 | . | 43* | 0 | 0
O=C(/C=C/c1ccccc1)Oc1ccccc1C(=S)N1CCOCC1 | -1 | -14 | 43* | -1 | .
Cc1cc(/C=N/N2CCN(C)CC2)c(C)n1-c1ccccc1F | -3 | . | 44* | -2 | .
CCOC(=O)C1=C(O)/C(=C/c2ccc(OCC(=O)O)c(OCC)c2)SC1=Nc1ccccc1 | -4 | . | 43* | 1 | 4
O=C(/C=C/c1ccccc1)NCC(=O)N/N=C/c1ccccc1[N+](=O)[O-] | 2 | . | 43* | 1 | .
N#CCCn1cc(C(=O)Nc2ccc(C(=O)O)cc2)c(-c2cccs2)n1 | -2 | . | 1 | 2 | .
CCC(=O)N[C@H]1C[C@@H]2O[C@H](CO)CC[C@@H]2O[C@@H]1CCc1ccc(-c2cccc(OC)c2)cc1 | 2 | . | . | 34 | .
C[C@H](CO)N1C[C@H](C)[C@@H](CN(C)Cc2ccc(Cl)c(Cl)c2)Oc2ccc(NC(=O)Cc3ccccc3)cc2C1=O | 7 | -5[16.7 µM] | -1 | 11 | 20
COc1ccc(C2/C=C\CN(C(=O)c3ccccc3)[C@H](Cc3ccccc3)C(=O)N2Cc2ccc(F)cc2)cc1 (some centres undefined) | -2 | -2 | 44* | 2 | 0
CCc1cccc(N=c2c([N+](=O)[O-])nn(-c3ccc4c(c3)OCCO4)n2O)c1 | -2 | . | 43* | 0 | 0
O=C(COc1ccc(Cl)cc1)NCc1nnc(SCC(=O)N2CCCCCC2)o1 | -5 | 2 | 43* | 4 | 0
O=C(O)CCC(=O)NCC(=O)c1ccc(F)cc1 | . | 3 | 0 | -15 | 70*
COc1ccc(S(=O)(=O)N[C@@H]2CC[C@H](CCn3cc(C(C)C)nn3)O[C@@H]2CO)cc1 | 0 | 1[16.7 µM] | 0 | -2 | 0
Cc1ccc(CN2CCN(Cc3c(C)nn(-c4ccc(F)cc4)c3C)CC2CCO)o1 (centres undefined) | -3 | -6 | 0 | -2 | 5
Cc1ccc(S(=O)(=O)Nc2ccc3c(c2)C(=O)N([C@@H](C)CO)C[C@@H](C)[C@H](CN(C)Cc2ccc(C(F)(F)F)cc2)OCCCC[C@H](C)O3)cc1 | 11 | -10[16.7 µM] | -1 | 29 | .
Cc1noc(C)c1NC(=O)N1C[C@@H](O)COC[C@@H]2O[C@@H](CC(=O)NCC3CCCCC3)CC[C@H]21 | 3 | 4[16.7 µM] | 1 | -3 | 0
C[C@H]1CN([C@@H](C)CO)C(=O)c2ccccc2-c2ccccc2CO[C@H]1CN(C)C(=O)c1ccccc1 | 2 | . | 0 | 0 | -1
CO[C@H]1CC[C@@H]2CCN(C)C(=O)C[C@@H](c3ccccc3)CN(C)C(=O)c3cc(C#N)ccc3OC[C@@H]1O2 | 1 | . | 0 | -12 | 0
COCCn1c(=S)[nH]c2ncccc2c1=O | . | 3 | . | . | .
NC(=O)c1ccccc1NC(=O)CN1CCCCCC1 | 1 | -5 | 0 | -1 | 0
SMILES | SIRT5 block | miR122 inh | FGF22 binding | S100A4 MyoIIA | E-sel inducer
CCCC(=O)N1C[C@H]2[C@@H](c3ccccc31)[C@H](CO)N2C(=O)CC1CC1 | -3 | 0[16.7 µM] | 0 | . | 0
C=C(C)CSCc1nc2ccccc2[nH]1 | . | -5 | . | . | .
COc1cccc(CN2CC(C(=O)N3CCCCCCC3)CCC2=O)c1 (centres undefined) | 0 | 6 | 0 | 2 | .
CCn1c(C)cc(/C=C2/NC(=O)N(Cc3ccccc3F)C2=O)c1C | 3 | -11 | 0 | -7 | .
C[C@@H]1CN([C@H](C)CO)C(=O)Cc2cc(NC(=O)Nc3ccc(C(F)(F)F)cc3)ccc2O[C@@H]1CN(C)S(=O)(=O)c1ccc(Cl)cc1 | 5 | 11[16.7 µM] | 1 | -4 | 1
CCn1ccnc1CN1CCC(CO)(CCOc2ccccc2)CC1 | 7 | 12 | . | -5 | -2
CO[C@@H]1CN(C)C(=O)c2ccc(NC(C)=O)cc2OC[C@H](C)N(Cc2cc(F)ccc2F)C[C@@H]1C | 5 | 1[16.7 µM] | 0 | 105* | 0
CC(=O)Nc1cccc(NC(=O)c2ccc([N+](=O)[O-])cc2Cl)c1 | -6 | 1 | 0 | -1 | -1
Cc1cc(N2CCN(C)CC2)nc2ccc(NC(=S)N3CCCCCC3)cc12 | 20* | 2 | 0 | 1 | 0
CCNS(=O)(=O)c1ccc2c3c(cccc13)C(=O)N2 | . | 148* | . | . | .
COc1ccc(NC(=O)N2CC(=O)N3[C@@H](CO)[C@@H](c4ccc(C#CCC5CCCC5)cc4)[C@@H]3C2)cc1 | 1 | . | . | -6 | 0
CN(C)CC#Cc1ccc([C@@H]2[C@@H](CO)N3CCCCN(C(=O)NC4CCCC4)C[C@@H]23)cc1 | -1 | 2[16.7 µM] | 0 | 32 | 1
CC(C)(O)C#Cc1ccc(C(=O)N2CCN(c3ccccc3)CC2)cc1 | -2 | . | 43* | -51 | .
C[C@@H]1CN([C@H](C)CO)C(=O)Cc2cc(NS(=O)(=O)c3cccs3)ccc2O[C@H]1CN(C)Cc1ccc(C(=O)Nc2ccccc2N)cc1 | -2 | . | 0 | -8 | -2
Nc1c(C(=O)O)ccc2c1C(=O)c1ccccc1C2=O | -1 | -9 | 0 | -35 | .
Cc1nc(-c2cccc(NS(C)(=O)=O)c2)cs1 | -1 | 0 | 0 | 4 | .
C=CCNC(=O)/C(C#N)=C/c1ccc2c(c1)OCCO2 | 5 | . | 43* | 2 | .
COc1cccc(S(=O)(=O)N[C@@H]2C=C[C@H](CC(=O)NCc3ccccc3)O[C@@H]2CO)c1 | 1 | . | . | -10 | -1

From PubChem
